Measured values as given in ChEMBL document CHEMBL4118021, “Studies of TAK1-centered polypharmacology with novel covalent TAK1 inhibitors” (Bioorg Med Chem, 2017).

Key:
Assay type in all cases: cell-based
[1] = target: 5'-AMP-activated protein kinase catalytic subunit alpha-2 (Homo sapiens) (UniProt P54646); test: Inhibition of AMPKa2 in human SKCO1 cells at 1 uM after 4 hrs using biotin labeled DLKPENVLLDAHMNAK probe by mass-spectrometric analysis relative to control
Procedure, shortened: (§1)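 Live SK-CO-1 cells were treated 4 h with compound at 1 μM or DMSO, then lysed. Lysates were labeled with a lysine-reactive ATP/ADP-biotin probe and analysed by mass spectrometry. Percent inhibition is the loss of probe-dependent recovery of the kinase peptide relative to DMSO.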

[2] = target: T1, Aurora kinase A (Homo sapiens) (UniProt O14965); test: Inhibition of AurA in human SKCO1 cells at 1 uM after 4 hrs using biotin labeled FILALKVLFK probe by mass-spectrometric analysis relative to control; procedure, shortened: as §1
T1 sequence (whole entry): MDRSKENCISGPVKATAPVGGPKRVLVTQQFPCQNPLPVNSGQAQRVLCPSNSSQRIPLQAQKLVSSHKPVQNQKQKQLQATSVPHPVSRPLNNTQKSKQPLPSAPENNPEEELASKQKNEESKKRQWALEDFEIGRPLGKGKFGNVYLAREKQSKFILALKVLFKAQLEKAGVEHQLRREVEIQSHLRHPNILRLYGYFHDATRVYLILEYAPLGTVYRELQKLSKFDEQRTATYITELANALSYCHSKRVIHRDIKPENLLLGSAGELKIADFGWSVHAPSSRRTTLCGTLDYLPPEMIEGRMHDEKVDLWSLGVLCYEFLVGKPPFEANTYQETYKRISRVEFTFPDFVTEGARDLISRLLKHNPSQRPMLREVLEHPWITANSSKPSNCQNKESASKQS

[3] = target: Epidermal growth factor receptor (Homo sapiens) (UniProt P00533); test: Inhibition of EGFR in human SKCO1 cells at 1 uM after 4 hrs using biotin labeled LLGAEEKEYHAEGGKVPIK probe by mass-spectrometric analysis relative to control
Epidermal growth factor receptor (Homo sapiens), sequence (P00533 whole entry): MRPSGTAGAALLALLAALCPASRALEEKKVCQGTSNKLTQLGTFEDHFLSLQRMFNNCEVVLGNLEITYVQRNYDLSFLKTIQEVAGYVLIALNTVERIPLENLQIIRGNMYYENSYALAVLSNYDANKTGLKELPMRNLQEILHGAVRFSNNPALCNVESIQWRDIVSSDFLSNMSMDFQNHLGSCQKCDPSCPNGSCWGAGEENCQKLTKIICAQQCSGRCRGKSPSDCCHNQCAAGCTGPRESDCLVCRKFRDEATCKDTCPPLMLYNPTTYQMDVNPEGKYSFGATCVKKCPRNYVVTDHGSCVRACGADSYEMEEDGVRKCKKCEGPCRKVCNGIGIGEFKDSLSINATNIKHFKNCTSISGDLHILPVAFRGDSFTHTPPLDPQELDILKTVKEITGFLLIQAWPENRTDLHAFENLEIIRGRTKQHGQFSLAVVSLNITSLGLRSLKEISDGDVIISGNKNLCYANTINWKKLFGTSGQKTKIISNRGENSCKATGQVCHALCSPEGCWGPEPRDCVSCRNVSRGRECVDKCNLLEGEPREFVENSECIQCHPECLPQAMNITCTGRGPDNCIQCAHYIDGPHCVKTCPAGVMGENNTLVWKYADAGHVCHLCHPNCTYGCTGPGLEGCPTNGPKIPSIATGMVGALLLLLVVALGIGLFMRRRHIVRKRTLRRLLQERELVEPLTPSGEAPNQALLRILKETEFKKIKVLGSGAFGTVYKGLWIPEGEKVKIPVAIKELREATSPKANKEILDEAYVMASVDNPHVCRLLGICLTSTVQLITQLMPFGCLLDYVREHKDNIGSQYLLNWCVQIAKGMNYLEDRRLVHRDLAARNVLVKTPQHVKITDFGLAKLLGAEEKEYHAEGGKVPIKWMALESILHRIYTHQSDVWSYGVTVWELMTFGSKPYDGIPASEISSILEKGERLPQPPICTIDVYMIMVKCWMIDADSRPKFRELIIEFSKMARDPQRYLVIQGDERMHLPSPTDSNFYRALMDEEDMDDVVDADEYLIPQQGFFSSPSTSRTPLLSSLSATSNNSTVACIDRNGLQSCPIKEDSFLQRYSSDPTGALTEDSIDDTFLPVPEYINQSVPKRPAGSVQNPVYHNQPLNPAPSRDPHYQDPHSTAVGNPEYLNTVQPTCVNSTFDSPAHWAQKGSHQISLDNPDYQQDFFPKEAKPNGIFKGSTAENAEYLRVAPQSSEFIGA

[4] = target: T2, Mitogen-activated protein kinase kinase kinase kinase 3 (Homo sapiens) (UniProt Q8IVH8); test: Inhibition of KHS2 in human SKCO1 cells at 1 uM after 4 hrs using biotin labeled NVNTGELAAIKVIK probe by mass-spectrometric analysis relative to control
T2 sequence (whole entry): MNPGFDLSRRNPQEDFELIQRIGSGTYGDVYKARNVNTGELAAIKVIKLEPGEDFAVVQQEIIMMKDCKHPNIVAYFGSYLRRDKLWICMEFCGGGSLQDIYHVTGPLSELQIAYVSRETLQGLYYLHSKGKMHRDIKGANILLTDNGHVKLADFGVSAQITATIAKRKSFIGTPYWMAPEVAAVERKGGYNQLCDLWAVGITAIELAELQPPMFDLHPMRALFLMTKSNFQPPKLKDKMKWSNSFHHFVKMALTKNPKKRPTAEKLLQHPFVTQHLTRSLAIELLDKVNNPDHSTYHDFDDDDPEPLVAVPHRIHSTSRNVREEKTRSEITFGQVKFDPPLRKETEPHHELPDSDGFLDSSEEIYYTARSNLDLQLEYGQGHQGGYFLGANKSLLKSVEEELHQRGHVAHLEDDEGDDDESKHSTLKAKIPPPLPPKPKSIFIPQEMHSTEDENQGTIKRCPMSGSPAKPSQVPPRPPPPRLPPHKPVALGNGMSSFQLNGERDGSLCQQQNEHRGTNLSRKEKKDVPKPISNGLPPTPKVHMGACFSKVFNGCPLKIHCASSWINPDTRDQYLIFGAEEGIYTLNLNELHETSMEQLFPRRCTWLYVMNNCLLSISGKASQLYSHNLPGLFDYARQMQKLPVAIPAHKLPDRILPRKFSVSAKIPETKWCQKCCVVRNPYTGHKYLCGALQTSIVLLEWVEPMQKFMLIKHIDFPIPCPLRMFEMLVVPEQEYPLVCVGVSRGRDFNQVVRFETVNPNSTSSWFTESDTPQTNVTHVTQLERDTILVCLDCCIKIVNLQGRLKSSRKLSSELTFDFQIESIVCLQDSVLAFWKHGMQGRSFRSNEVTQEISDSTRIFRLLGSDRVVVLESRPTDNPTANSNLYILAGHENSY

[5] = target: Serine/threonine-protein kinase 10 (Homo sapiens) (UniProt O94804); test: Inhibition of LOK in human SKCO1 cells at 1 uM after 4 hrs using biotin labeled DLKAGNVLMTLEGDIR probe by mass-spectrometric analysis relative to control
Serine/threonine-protein kinase 10 (Homo sapiens), sequence (O94804 whole entry, looked up): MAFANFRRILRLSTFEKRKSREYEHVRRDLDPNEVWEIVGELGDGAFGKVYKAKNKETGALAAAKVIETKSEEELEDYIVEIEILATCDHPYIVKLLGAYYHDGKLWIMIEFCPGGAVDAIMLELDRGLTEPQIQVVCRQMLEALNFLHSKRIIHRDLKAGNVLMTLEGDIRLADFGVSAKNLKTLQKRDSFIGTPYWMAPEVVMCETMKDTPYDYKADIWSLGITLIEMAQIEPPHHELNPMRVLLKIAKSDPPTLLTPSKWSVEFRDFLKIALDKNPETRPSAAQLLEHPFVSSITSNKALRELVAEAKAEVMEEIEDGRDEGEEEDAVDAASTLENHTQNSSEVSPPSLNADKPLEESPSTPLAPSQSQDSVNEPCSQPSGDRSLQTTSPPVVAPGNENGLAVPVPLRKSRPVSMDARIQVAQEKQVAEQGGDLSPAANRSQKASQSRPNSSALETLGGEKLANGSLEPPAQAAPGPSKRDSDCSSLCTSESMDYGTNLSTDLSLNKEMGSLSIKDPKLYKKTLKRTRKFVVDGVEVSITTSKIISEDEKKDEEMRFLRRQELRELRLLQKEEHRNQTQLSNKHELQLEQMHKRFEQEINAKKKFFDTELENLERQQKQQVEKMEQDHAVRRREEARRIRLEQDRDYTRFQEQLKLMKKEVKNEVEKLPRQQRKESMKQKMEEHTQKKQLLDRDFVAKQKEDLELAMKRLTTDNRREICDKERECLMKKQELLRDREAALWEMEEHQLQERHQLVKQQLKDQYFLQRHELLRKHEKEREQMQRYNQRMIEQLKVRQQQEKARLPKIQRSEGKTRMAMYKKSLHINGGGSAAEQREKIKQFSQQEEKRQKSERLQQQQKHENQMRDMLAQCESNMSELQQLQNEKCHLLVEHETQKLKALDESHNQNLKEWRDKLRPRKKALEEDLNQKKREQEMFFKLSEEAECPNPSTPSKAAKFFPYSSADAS

[6] = target: Ribosomal protein S6 kinase beta-2 (Homo sapiens) (UniProt Q9UBS0); test: Inhibition of p70S6Kb in human SKCO1 cells at 1 uM after 4 hrs using biotin labeled DLKPENIMLSSQGHIK probe by mass-spectrometric analysis relative to control
Ribosomal protein S6 kinase beta-2 (Homo sapiens), sequence (Q9UBS0 whole entry): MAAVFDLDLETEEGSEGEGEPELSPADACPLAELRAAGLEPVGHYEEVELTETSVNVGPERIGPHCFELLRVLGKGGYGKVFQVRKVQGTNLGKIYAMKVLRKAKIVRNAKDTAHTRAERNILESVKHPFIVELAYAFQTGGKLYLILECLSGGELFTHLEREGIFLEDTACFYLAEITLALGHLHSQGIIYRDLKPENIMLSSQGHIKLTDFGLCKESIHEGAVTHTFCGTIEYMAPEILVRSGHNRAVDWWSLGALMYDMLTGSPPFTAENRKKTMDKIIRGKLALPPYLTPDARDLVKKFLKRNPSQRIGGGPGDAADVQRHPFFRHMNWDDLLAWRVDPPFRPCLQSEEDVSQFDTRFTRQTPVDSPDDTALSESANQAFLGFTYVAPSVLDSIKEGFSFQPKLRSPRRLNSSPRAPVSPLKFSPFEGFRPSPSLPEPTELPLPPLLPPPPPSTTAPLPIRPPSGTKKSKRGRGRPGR
Procedure, shortened: (§2)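 Live SK-CO-1 cells exposed to compound at 1 μM or DMSO for 4 h (KiNativ). Lysates then labeled with lysine-reactive ATP/ADP-biotin probe, and probe-labeled kinase peptides quantified by mass spectrometry. Percent inhibition of probe-dependent recovery calculated relative to DMSO-treated cells.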

[7] = target: RAF proto-oncogene serine/threonine-protein kinase (Homo sapiens) (UniProt P04049); test: Inhibition of RAF1 in human SKCO1 cells at 1 uM after 4 hrs using biotin labeled DMKSNNIFLHEGLTVK probe by mass-spectrometric analysis relative to control; procedure, shortened: as §2
RAF proto-oncogene serine/threonine-protein kinase (Homo sapiens), sequence (P04049 whole entry): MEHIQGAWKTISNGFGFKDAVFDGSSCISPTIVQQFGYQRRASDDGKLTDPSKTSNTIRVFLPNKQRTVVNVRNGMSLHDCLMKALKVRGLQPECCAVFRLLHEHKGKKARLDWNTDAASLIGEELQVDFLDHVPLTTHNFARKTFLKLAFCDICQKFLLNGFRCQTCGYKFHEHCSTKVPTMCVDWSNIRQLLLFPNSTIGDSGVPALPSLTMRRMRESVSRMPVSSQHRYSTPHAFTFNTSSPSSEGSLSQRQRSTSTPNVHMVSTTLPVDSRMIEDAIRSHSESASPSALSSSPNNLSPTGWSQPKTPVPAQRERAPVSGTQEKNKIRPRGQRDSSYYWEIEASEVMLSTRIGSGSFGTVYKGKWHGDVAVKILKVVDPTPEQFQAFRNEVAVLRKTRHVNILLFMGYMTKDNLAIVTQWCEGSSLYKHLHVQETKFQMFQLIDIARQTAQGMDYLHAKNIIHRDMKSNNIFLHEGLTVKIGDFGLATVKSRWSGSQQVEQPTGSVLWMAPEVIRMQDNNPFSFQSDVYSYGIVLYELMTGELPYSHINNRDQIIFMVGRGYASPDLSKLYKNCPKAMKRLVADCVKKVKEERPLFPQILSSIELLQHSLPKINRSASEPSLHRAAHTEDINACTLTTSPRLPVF

[8] = target: T3, STE20-related kinase adapter protein beta (Homo sapiens) (UniProt Q9C0K7); test: Inhibition of STLK6 in human SKCO1 cells at 1 uM after 4 hrs using biotin labeled SIKASHILISGDGLVTLSGLSHLHSLV probe by mass-spectrometric analysis relative to control; procedure, shortened: as §2
T3 sequence (whole entry): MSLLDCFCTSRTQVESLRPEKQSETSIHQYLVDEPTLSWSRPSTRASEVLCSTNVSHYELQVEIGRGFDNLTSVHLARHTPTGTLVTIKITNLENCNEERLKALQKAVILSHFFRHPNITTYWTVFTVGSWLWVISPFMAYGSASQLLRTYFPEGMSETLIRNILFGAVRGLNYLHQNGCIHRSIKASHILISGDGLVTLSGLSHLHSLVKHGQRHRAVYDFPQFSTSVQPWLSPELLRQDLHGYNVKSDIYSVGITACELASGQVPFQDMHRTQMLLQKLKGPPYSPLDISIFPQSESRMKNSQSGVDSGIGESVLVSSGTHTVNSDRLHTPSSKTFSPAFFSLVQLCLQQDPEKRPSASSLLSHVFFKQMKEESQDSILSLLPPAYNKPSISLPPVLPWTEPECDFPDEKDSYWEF

5'-AMP-activated protein kinase catalytic subunit alpha-2 (Homo sapiens), sequence (P54646 whole entry, looked up): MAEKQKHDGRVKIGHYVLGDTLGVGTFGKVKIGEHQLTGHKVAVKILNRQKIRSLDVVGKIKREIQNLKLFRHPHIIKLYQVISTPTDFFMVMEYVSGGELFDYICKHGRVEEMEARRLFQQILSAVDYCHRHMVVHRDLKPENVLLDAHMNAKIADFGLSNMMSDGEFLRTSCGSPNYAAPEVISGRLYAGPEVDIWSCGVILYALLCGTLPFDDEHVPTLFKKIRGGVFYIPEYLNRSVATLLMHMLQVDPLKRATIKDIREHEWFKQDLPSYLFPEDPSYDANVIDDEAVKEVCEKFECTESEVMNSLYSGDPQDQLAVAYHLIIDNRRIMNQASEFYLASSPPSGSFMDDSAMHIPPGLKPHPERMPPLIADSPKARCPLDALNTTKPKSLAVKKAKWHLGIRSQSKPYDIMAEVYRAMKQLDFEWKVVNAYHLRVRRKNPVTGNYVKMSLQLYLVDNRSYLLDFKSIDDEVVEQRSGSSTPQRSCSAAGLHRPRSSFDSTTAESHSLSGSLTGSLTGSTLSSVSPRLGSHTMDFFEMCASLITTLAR

Compound	inhibition [1]	inhibition [2]	inhibition [3]	inhibition [4]	inhibition [5]	inhibition [6]	inhibition [7]	inhibition [8]
C=CC(=O)Nc1ccccc1Nc1nc(Nc2ccc(N3CCN(C)CC3)cc2)ncc1Cl	76%	87.2%	47.6%	42.4%	40.4%	3.3%	65.6%	27.1%
COc1cc(O)c2c(c1)/C=C/C[C@H](O)[C@H](O)C(=O)/C=C\C[C@H](C)OC2=O	33.6%	59.4%	14.5%	3.1%	21.4%	54.6%	66.4%	24.9%
C=CC(=O)Nc1ccccc1Oc1nc(Nc2cnn(CCOC)c2)ncc1Cl	0.2%	52.6%	28.6%	-7.5%	11.6%	-1.5%	6.3%	34.4%
